Hits are enriched below; roughly 1.5% of the tested compounds scored in any of these assays.
TPT1 inh: blocks Candida albicans tRNA 2'-phosphotransferase | inhibition, % at 5 µM | 300,000 tested, 0.81% active | recombinant caTPT1, FP RNA substrate dephosphorylation | AID 1962;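 active = inhibition above the mean of all tested compounds plus 3 SD, set per screening campaign, cut at about 24% in these data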
CSN inh: blocks human CSN-mediated cullin deneddylation; Q92905; Purified CSN, SCF-Nedd8-OG deneddylation, fluorescence polarization; inhibition, % at 12.5 µM; 360,000 tested, 0.38% active;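 active = pattern-corrected inhibition above about 35%, with an unprinted fluorescence ratio check between 0.5 and 1.5, limit read from the data, passing the limit was not always enough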
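Test system: purified human Csn5 enzyme expressed in HEK293T cells. Amount: 0.24 nM enzyme. Reagent: SCFSkp2-Nedd8OG substrate at 10 nM final. Schedule: 90 min incubation of compound, enzyme and substrate at room temperature. Detection: fluorescence polarization. Read-out: % inhibition of substrate cleavage by Csn5.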
Rpn11 block: blocks the human proteasome subunit Rpn11 | human 26S proteasome, Ub4-pepOG fluorescence polarization; 20S core pre-blocked with epoxomicin | inhibition, % at 20 µM | 360,000 tested, 0.59% active | AID 588493;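 active = inhibition at 20 µM, scaled to each plate's controls, above about 33%, limit read from the data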
HNF4A DNA FP: change in binding of human HNF4 alpha to DNA. HNF4a-FITC DNA binding, fluorescence polarization, 1 h. activity change, % at 10 µM. P41235. 360,000 tested, 0.3% active. AID 1224865; in the data active = activity change above about 30%, passing the limit was not always enough
Rpn11 confirm: confirmation of human proteasome Rpn11 inhibitors; purified human 26S proteasome, Ub4-pepOG fluorescence polarization; proteasome pretreated with epoxomicin; shares compounds with Rpn11 block; inhibition, % at 20 µM; 1,900 tested, 29% active; AID 602318
MMP-2 counter: counter-screen for RPN11 inhibitors: inhibition of human MMP-2 | shares compounds with Rpn11 block | inhibition, % at 20 µM | 1,900 tested, 4% active | recombinant MMP-2, FRET peptide cleavage fluorescence;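 note: human MMP-2 activated beforehand with APMA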
Target sequence (P08253 whole entry, looked up): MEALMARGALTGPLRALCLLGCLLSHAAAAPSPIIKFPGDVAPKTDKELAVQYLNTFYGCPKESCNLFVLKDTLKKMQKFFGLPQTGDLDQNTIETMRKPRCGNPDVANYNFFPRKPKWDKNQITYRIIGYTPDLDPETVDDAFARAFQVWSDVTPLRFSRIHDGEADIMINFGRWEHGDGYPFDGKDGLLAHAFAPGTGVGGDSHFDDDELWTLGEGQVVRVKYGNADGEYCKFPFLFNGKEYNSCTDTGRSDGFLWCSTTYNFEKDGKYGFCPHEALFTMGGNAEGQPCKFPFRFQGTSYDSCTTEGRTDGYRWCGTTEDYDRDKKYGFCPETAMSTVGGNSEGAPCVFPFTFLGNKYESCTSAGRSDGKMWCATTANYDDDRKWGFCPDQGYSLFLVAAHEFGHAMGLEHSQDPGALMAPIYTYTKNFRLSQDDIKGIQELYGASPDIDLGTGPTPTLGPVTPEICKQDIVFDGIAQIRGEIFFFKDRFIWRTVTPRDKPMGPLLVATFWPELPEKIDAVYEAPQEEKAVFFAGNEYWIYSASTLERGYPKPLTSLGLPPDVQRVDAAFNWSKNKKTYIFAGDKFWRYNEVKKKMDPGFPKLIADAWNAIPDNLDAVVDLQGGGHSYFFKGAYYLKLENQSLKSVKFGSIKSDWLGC
Thrombin inh: thrombin (bovine) inhibition counter-screen. shares compounds with Rpn11 block. bovine thrombin cleavage of Ub4-pepOG, fluorescence polarization. inhibition, % at 20 µM. 1,900 tested, 13% active;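 active = mean inhibition at least 40% at 20 µM, or signal 3 deviations below plate average, so some actives read negative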
A number is an active result; – = inactive; · = not tested or not shown; + = active, no number. Cut-off read from the data, not from the text of the source, unless noted: active = inhibition above about 40%; inactive = the rest.

SMILES	TPT1 inh	CSN inh	Rpn11 block	HNF4A DNA FP	Rpn11 confirm	MMP-2 counter	Thrombin inh
O=C(O)C(c1ccccc1)N1C(=O)/C(=C\c2ccc(O)c(O)c2)SC1=S (centres undefined)	–	–	85	–	61	–	48
COc1cc(NC(=O)CN(C)S(=O)(=O)c2ccc(C)cc2)cc(OC)c1	–	–	38	–	–	–	–
C#CCOCCOCCOCCNc1nc(N2CCN(C(=O)[C@H](Cc3cc4ccccc4[nH]3)n3cc([C@@H](N)CC(C)C)nn3)CC2)nc(N2CCN(C(=O)[C@H](Cc3cc4ccccc4[nH]3)n3cc([C@@H](N)CC(C)C)nn3)CC2)n1	–	50.0	68.1	–	–	–	–
Clc1cccc2c3c([nH]c12)CCNC3	–	–	–	–	·	·	·
COc1ccc(/C=N/NC(=O)c2nnn(-c3nonc3N)c2-c2cccs2)cc1OC	–	–	66	–	–	–	–
CN(C)CCCNc1ccc(-c2n[nH]c(=O)c3ccccc23)cc1[N+](=O)[O-]	–	–	56	–	–	–	–
Cc1ccc(C2=NCCn3nc4cc([N+](=O)[O-])ccc4c32)cc1	–	–	–	–	·	·	·
N#CC(C#N)=Cc1ccc(-c2ccc(S(=O)(=O)N=C(N)N)cc2)o1	–	–	46	–	–	76	–
CCOC(=O)c1sc2nc(C)n(N)c(=O)c2c1C	–	–	–	–	·	·	·
O=C(Nc1ccc(-c2nc3ccccc3s2)c(O)c1)C1=COCCO1	–	–	48	–	43	–	–
COc1cc2ccc(C(C)=NNC(N)=S)cc2cc1OC	·	–	83	–	–	–	–
CC(=O)C1=C(O)C2(C)c3c(O)c(C)c(O)c(C(C)=O)c3OC2CC1=O (centres undefined)	·	–	54	51	69	–	91
O=C(CNC(=O)c1ccc(S(=O)(=O)N2CCCC2)cc1)N/N=C/c1ccccc1Cl	–	–	–	–	·	·	·
Oc1[nH]c2ccccc2c1N=Nc1ccc(F)cc1	–	–	·	–	·	·	·
O=C(C[n+]1ccc(C(=O)N/N=C/c2ccc(O)cc2)cc1)c1ccccc1	–	–	104	–	–	–	–
O=C(NC1CC1)c1cc(=S)[nH]c2ccccc12	·	–	–	–	·	·	·
O=C(Nc1ccc(O)c(-c2nc3ccccc3s2)c1)C1=COCCO1	–	–	–	–	·	·	·
Cc1cccc(NC(=O)/C(=C\c2ccco2)NC(=O)c2cccs2)c1	–	–	32	–	–	–	–
Nc1c(-c2ccccn2)cnn1-c1nc(-c2ccc(F)cc2)cs1	–	–	–	–	·	·	·
COc1ccc(S(=O)(=O)N(C)CC(=O)Nc2ccc(C)cc2)cc1OC	–	–	–	–	·	·	·
Cc1cc(C)n(CC(O)Cn2c3ccccc3c3ccccc32)c(=O)n1 (centres undefined)	–	–	47.5	–	–	–	–
CCCCN(C)C(=O)c1sc(=O)n(Cc2c(C)cccc2C)c1C	·	–	–	–	·	·	·
CC(C)N1CCc2c(sc(NC(=O)c3ccco3)c2C(N)=O)C1	–	–	–	–	·	·	·
FC(F)(F)C(F)(F)C(F)(F)c1nnc2ccc(N3CCOCC3)nn12	–	–	92.5	–	–	–	–
CCCn1c(N)c(C(=O)CSc2nnc(-c3c[nH]c4ccccc34)n2C2CC2)c(=O)[nH]c1=O	·	–	–	–	·	·	·
SMILES	TPT1 inh	CSN inh	Rpn11 block	HNF4A DNA FP	Rpn11 confirm	MMP-2 counter	Thrombin inh
O=C(/C=C/c1ccc(Br)cc1)NC(=S)Nc1ccc(S(=O)(=O)Nc2nccs2)cc1	–	75	129	–	–	–	–
COc1cccc(Cn2c(N)c(C#N)c3nc4ccccc4nc32)c1OC	–	–	38	–	–	–	–
O=C(N/N=C/c1cc([N+](=O)[O-])ccc1O)c1cc(-c2ccccc2)nc2ccccc12	–	–	42	–	43	–	–
C=CCc1c(C)nc(-c2ccccc2)nc1N/N=C/c1ccccc1	–	–	–	–	·	·	·
O=C(CN1CCN(c2ccc(O)cc2)CC1)Nc1ccc2c(c1)OCCCO2	·	–	–	–	·	·	·
O=C(N/N=C/c1ccccc1F)c1cc2c(ccc3ccccc32)o1	–	–	149	39	99	–	–
COc1ccc(C2CC(c3cccs3)=NN2S(=O)(=O)c2ccc(C)cc2)cc1 (centres undefined)	–	–	–	–	·	·	·
O=C(NC(=S)Nc1ccc(S(=O)(=O)Nc2nccs2)cc1)c1ccc(Br)o1	–	–	–	–	·	·	·
COc1ccc(-c2csc(NCCc3nc4cc(Cl)c(N5CCCCC5)cc4n3CCOCCO)n2)cc1	–	–	42	–	–	–	–
Oc1c(Cl)cc(Cl)c2cccnc12	·	–	53.5	–	–	–	–
CC(=O)c1cccc(NS(=O)(=O)N(C)C)c1	–	–	128	50	–	–	–
CCCC(=O)NC(c1ccco1)c1cc(Cl)c2cccnc2c1O (centres undefined)	–	–	42	–	–	–	–
CC(O)CNc1ccc(-c2n[nH]c(=O)c3ccccc23)cc1[N+](=O)[O-] (centres undefined)	–	–	–	–	·	·	·
CCOC(=O)C1=CN(Cc2cccc(-c3cccnc3)c2)S(=O)(=O)N(C)C1C (centres undefined)	·	–	–	–	·	·	·
CCN(Cc1ccccc1)C(=O)Cn1c(=O)n(CC(=O)N2CCCCC2)c(=O)c2sccc21	–	–	–	–	·	·	·
CC(OC(=O)C1CCN(S(=O)(=O)c2ccc(C(C)(C)C)cc2)CC1)C(=O)N(C)C1CCCCC1 (centres undefined)	·	–	–	–	·	·	·
CN(CC(=O)Nc1ccc(F)c(F)c1F)C(=O)CCN1C(=O)C2CCCCC2C1=O (centres undefined)	·	–	–	–	·	·	·
CC1=Nc2ccc(C)cc2/C1=C/c1c(N)n2oc(C)cc2nc1=O	–	–	70.2	–	58.6	–	–
O=C(NCc1n[nH]c(=S)n1-c1ccc(F)cc1)c1ccc(S(=O)(=O)N2CCOCC2)cc1	–	–	92	32	–	53	–
